Results collected from several papers.
Each line is one published result; the experiments were not run side by side.
Target: Serine/threonine-protein kinase 10 (STK10, Homo sapiens, UniProt O94804)

| Compound | assay | conditions | endpoint | result |
| --- | --- | --- | --- | --- |
| C=CC(=O)N1CCC[C@@H](n2nc(-c3ccc(Oc4ccccc4)cc3)c3c(N)ncnc32)C1 | enzyme activity, inhibitor | 1 µM | inhibition | 46% |
| CCCCC(=O)Nc1ccc(-c2ccc3ncn(CCC)c(=O)c3c2)cn1 | binding, competition with immobilised ligand | 0.5 µM | remaining binding | 99% |
| C1=C/COCc2cc(ccc2OCCN2CCCC2)Nc2nccc(n2)-c2cccc(c2)COC/1 | cell-free assay | 0.1 µM | remaining signal | 89% |
| C#Cc1cc(-c2cc(Nc3nc(N[C@@H](C)c4ccc(F)cn4)ncc3Cl)n[nH]2)ccc1C=O | enzyme activity, inhibitor | 0.2 µM | inhibition | 36.5% |
| Cc1ccc(NC(=O)c2ccnc(C(F)(F)F)c2)cc1-c1cc(OCCO)nc(N2CCOCC2)c1 | binding, competition with immobilised ligand | 1 µM | remaining binding | 21% |
| C=CC(=O)N1CCC([C@@H]2CCNc3c(C(N)=O)c(-c4ccc(Oc5ccccc5)cc4)nn32)CC1 | enzyme activity, inhibitor | 1 µM | inhibition | 0% |
| COc1ccc2oc(-c3ccc4nc(N)oc4c3)c/c(=N\c3ccccc3NC(=O)CCN)c2c1 | binding | 1 µM | remaining binding | 100% |
| CN1CCN(C(=O)c2ccc(NC(=O)Nc3ccc(N(C)c4ccnc(Nc5ccc(CS(C)(=O)=O)cc5)n4)cc3)cc2)CC1 | binding, competition with immobilised ligand | 1 µM | remaining binding | 0.4% |
